Experimental findings from ChEMBL document CHEMBL1127299, “Inhibition of peptidylglycine alpha-amidating monooxygenase by N-substituted homocysteine analogs” (J Med Chem, 1994) are described below.

Non-standard residues stand in square brackets, D forms with d. Residues, ends and D or L forms follow the SMILES beside them. ξ: configuration not given here. *: point of attachment. Hydrocinnamoyl = O=C(CCc1ccccc1)*; hCys = N[C@@H](CCS)C(=O)O; Nle = CCCC[C@H](N)C(=O)O; Cbz = O=C(OCc1ccccc1)*; Boc = CC(C)(C)OC(=O)*; ξhCys = NC(CCS)C(=O)O; OBn = c1ccc(CO*)cc1

Usually IC50 stands for the midpoint of a concentration-inhibition curve. For orientation: inhibition means how much of the control response was suppressed.

The target of assay [1] is T1, Peptidylglycine alpha-amidating monooxygenase (Rattus norvegicus, UniProt P14925).
T1 sequence (P14925 whole entry): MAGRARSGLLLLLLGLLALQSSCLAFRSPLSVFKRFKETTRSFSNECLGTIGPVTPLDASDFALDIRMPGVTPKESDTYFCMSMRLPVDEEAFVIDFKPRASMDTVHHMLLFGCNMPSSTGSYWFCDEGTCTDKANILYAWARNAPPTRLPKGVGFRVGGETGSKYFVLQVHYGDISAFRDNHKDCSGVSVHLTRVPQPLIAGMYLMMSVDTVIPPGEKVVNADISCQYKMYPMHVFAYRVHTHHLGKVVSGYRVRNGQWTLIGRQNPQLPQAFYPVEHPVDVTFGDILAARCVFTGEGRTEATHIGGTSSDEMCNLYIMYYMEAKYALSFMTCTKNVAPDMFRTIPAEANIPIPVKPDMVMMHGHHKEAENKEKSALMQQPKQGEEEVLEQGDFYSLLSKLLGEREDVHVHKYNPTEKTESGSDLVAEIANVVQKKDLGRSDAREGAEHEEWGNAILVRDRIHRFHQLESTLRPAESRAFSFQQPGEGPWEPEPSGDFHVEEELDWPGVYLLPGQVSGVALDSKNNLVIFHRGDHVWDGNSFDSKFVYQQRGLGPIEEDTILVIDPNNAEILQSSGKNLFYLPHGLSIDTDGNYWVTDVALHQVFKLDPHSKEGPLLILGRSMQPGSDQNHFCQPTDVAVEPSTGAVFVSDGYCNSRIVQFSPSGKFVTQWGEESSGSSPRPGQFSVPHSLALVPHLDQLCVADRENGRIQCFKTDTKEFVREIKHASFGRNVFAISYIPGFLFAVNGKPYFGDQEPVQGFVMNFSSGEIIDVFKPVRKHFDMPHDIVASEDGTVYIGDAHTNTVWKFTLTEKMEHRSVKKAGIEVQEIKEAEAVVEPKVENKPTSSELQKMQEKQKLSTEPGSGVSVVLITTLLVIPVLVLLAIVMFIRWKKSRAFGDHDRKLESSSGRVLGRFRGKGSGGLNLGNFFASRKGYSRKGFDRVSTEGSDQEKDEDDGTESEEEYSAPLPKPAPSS
Briefly: Inhibitory activity against peptidylglycine alpha-amidating monooxygenase (PAM) was determined. Type of assay: functional. The procedure, abridged:
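Partially purified PAM (DEAE cartridge, then Sephacryl 300 SF), 13.5 μU, preincubated with inhibitor 20 min at room temperature in 150 mM TES pH 7.0 with 0.001% Triton-100. Started with N-dansyl-D-Tyr-Phe-Gly (2.0 μM) plus ascorbate (3 mM), quenched with EDTA. Seven or more concentrations in duplicate, three runs; IC50 by least squares on log dose–response.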

The target of assay [2] is T2, Peptidylglycine alpha-amidating monooxygenase (Rattus norvegicus) (UniProt P14925).
T2 sequence (whole entry): T1 sequence (P14925 whole entry)
Briefly: (§1) Inhibition of PAM on Substance P biosynthesis in the dorsal root ganglion (DRG) cell culture assay. It counts as functional, tissue-based. Also noted: concentration or dose not given beside the values. The settings on record: concentration not given here. In a few lines: (§2)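 Rat primary dorsal root ganglion neurons cultured without ascorbate for six days. On day 6 inhibitor added (10 μM), then ascorbate 500 μM 12 h later, incubated overnight. SP measured by RIA with an antibody selective for SP over SP-Gly. SP-Gly found by treating a duplicate sample with 3.5 μg PAM and taking the difference in SP; percent inhibition.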

In assay [3] the target is T2, Peptidylglycine alpha-amidating monooxygenase (Rattus norvegicus). The assay is described as §1. Type of assay: functional, tissue-based. Conditions: concentration not given here. In a few lines: as §2

Regarding `O=C(CCc1ccccc1)N[C@@H](Cc1ccccc1)C(=O)NC(CCS)C(=O)OCc1ccccc1` (stereo partly specified) (Hydrocinnamoyl-Phe-[ξhCys]-OBn), the IC50 in assay [1] was over 10000 nM. The same measure, in the same setting: under `CC(C)(C)OC(=O)N[C@H](Cc1ccc(O)cc1)C(=O)N[C@@H](Cc1ccccc1)C(=O)N[C@@H](CO)C(=O)O` stands over 10000 nM. As to `C[C@H](NC(=O)[C@H](Cc1ccccc1)NC(=O)[C@@H](Cc1ccc(O)cc1)NC(=O)OC(C)(C)C)C(=O)O`, the IC50 in assay [1] is over 10000 nM. Still for that read-out and setting: under `O=C(O)C[C@H](NC(=O)[C@H](Cc1ccccc1)NC(=O)CCc1ccccc1)C(=O)O` (Hydrocinnamoyl-Phe-Asp-OH) stands over 10000 nM. As for `CC(C)(C)OC(=O)N[C@H](Cc1ccccc1)C(=O)N[C@@H](Cc1ccccc1)C(=O)N[C@@H](CCS)C(=O)O`, half-maximal inhibition in assay [1] (IC50) required 39 nM. In assay [2], this compound yielded an inhibition of 34%.

With `O=C(CCc1ccccc1)NC(CCS)C(=O)O` (stereo unspecified), the IC50 in assay [1] was determined as 7500 nM. The compound `CC(C)(C)OC(=O)N[C@@H](Cc1ccccc1)C(=O)N[C@@H](CCS)C(=O)O` (Boc-Phe-[hCys]-OH) showed an IC50 in assay [1] of 53 nM. On the same count and under the same terms, next, `CC(C)(C)OC(=O)N[C@H](Cc1ccc(O)cc1)C(=O)N[C@@H](Cc1ccccc1)C(=O)NCC(=O)O`: 4000 nM; `O=C(O)CC[C@H](NC(=O)[C@H](Cc1ccccc1)NC(=O)CCc1ccccc1)C(=O)O` (Hydrocinnamoyl-Phe-Glu-OH): over 10000 nM. With `O=C(CCc1ccccc1)N[C@@H](Cc1ccccc1)C(=O)N[C@@H](CCS)C(=O)O`, the half-inhibitory concentration (IC50) in assay [1] was 10 nM. The same compound returned an inhibition in assay [2] of 25%. In the case of `CCCC[C@H](NC(=O)CCc1ccccc1)C(=O)NC(CCS)C(=O)O` (stereo partly specified) (Hydrocinnamoyl-[Nle]-[ξhCys]-OH), the inhibition in assay [3] was determined as 7%. Also, in assay [1], it took 23 nM to reach half-maximal inhibition (IC50). `CC(C)[C@H](NC(=O)CCc1ccccc1)C(=O)NC(CCS)C(=O)O` (stereo partly specified) (Hydrocinnamoyl-Val-[ξhCys]-OH): inhibition in assay [1] was half-maximal at 160 nM (IC50).

`CSCC[C@H](NC(=O)CCc1ccccc1)C(=O)NC(CCS)C(=O)O` (stereo partly specified) gave an IC50 in assay [1] of 18 nM.

For `O=C(CCc1ccccc1)N[C@@H](Cc1ccccc1)C(=O)N[C@@H](CS)C(=O)O` (Hydrocinnamoyl-Phe-Cys-OH), 330 nM corresponded to half-maximal inhibition in assay [1] (IC50). Turning to `O=C(N[C@@H](Cc1ccccc1)C(=O)NC(CCS)C(=O)O)c1cc2ccccc2[nH]1` (stereo partly specified), it took 8 nM to reach half-maximal inhibition in assay [1] (IC50). This compound also returned an inhibition in assay [2] of 42%. `N[C@H](Cc1ccc(O)cc1)C(=O)N[C@@H](Cc1ccccc1)C(=O)NCC(=O)O` registered a half-inhibitory concentration (IC50) in assay [1] of over 10000 nM. Same read-out and setting: next, `O=C(O)CNC(=O)[C@H](Cc1ccccc1)NC(=O)[C@@H](Cc1ccc(O)cc1)NC(=O)OCc1ccccc1`: 3500 nM; `O=C(CCc1ccccc1)N[C@@H](Cc1ccccc1)C(=O)NCCCS`: 1600 nM. In the case of `O=C(N[C@@H](Cc1ccccc1)C(=O)NC(CCS)C(=O)O)c1ccc2ccccc2c1` (stereo partly specified), the IC50 in assay [1] turned out to be 10 nM. Besides, the inhibition in assay [2] is 67%. Compound `NC(=O)C[C@H](NC(=O)[C@H](Cc1ccccc1)NC(=O)CCc1ccccc1)C(=O)O` (Hydrocinnamoyl-Phe-Asn-OH) displayed an IC50 in assay [1] of over 10000 nM. Same read-out and setting: next, `O=C(CCc1ccccc1)N[C@@H](Cc1ccccc1)C(=O)N[C@H](CCS)C(=O)O`: 610 nM. `O=C(CCc1ccc(Cl)c(Cl)c1)N[C@@H](Cc1ccccc1)C(=O)NC(CCS)C(=O)O` (stereo partly specified) yielded an IC50 in assay [1] of 55 nM. Further, the inhibition in assay [2] worked out at 37%. In the case of `CC(C)C[C@H](NC(=O)CCc1ccccc1)C(=O)NC(CCS)C(=O)O` (stereo partly specified) (Hydrocinnamoyl-Leu-[ξhCys]-OH), half-maximal inhibition in assay [1] (IC50) was put at 300 nM. Turning to `CC(C)(C)OC(=O)N[C@H](Cc1ccc(O)cc1)C(=O)N[C@@H](Cc1ccccc1)C(=O)N[C@@H](CS)C(=O)O`, the IC50 in assay [1] was found to be 340 nM.

Turning to `O=C(COc1ccccc1)N[C@@H](Cc1ccccc1)C(=O)NC(CCS)C(=O)O` (stereo partly specified), inhibition in assay [1] was half-maximal at 14 nM (IC50). Further, the inhibition in assay [2] was found to be 22%. For `O=C(CCc1ccccc1)N[C@@H](Cc1ccccc1)C(=O)NC1CCSC1=O` (stereo partly specified) the same measures were over 10000 nM and 37%. The matching figures for `O=C(CCc1ccccc1)N[C@@H](Cc1ccccc1)C(=O)NC(CCS)C(=O)O` (stereo partly specified): 15 nM and 28%. In assay [1], `CN(C)c1cccc2c(S(=O)(=O)N[C@H](Cc3ccc(O)cc3)C(=O)N[C@@H](Cc3ccccc3)C(=O)NCC(=O)O)cccc12` came in with an IC50 of 4200 nM. On to `CCC(C)CC(=O)N[C@@H](Cc1ccccc1)C(=O)N[C@@H](CCS)C(=O)O` (stereo partly specified), for which, in assay [1], half-maximal inhibition (IC50) was put at 29 nM. The same compound showed an inhibition in assay [2] of 10%. As for `O=C(N[C@@H](Cc1ccccc1)C(=O)N[C@@H](CCS)C(=O)O)OCc1ccccc1` (Cbz-Phe-[hCys]-OH), the IC50 in assay [1] is 18 nM. Further, the inhibition in assay [2] came out at 40%.
